Source: article PMC4062594 (Nature chemical biology, 2014)
“Also recorded” adds a separate entry of the source.

Tests used:
[1] = biological target: T1, PTP1B (Homo sapiens, UniProt P18031); test: PTP assay with DiFMUP, MSI-1459 versus MSI-1436; format: biochemical; conditions: DiFMUP 10 uM, compound 0-10 μM
T1 sequence (P18031 1-435): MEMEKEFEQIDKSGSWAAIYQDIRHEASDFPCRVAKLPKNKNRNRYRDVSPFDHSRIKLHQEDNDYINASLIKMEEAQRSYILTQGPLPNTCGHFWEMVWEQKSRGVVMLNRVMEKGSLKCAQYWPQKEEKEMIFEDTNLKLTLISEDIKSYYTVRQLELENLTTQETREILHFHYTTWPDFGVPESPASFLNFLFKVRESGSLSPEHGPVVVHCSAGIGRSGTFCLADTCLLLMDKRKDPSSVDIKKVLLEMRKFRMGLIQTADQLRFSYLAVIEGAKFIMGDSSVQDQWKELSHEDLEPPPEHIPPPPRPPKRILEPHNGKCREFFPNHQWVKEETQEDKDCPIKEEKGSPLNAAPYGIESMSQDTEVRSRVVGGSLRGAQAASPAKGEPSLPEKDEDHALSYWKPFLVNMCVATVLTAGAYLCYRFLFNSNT

[2] = biological target: T2, PTP1B in tumor lysates from NDL2 mice (Mus musculus, UniProt P35821); test: Binding assay with bead-immobilized compound in tumor lysates; conditions: confirmed by immunoblotting
T2 sequence (P35821 1-432): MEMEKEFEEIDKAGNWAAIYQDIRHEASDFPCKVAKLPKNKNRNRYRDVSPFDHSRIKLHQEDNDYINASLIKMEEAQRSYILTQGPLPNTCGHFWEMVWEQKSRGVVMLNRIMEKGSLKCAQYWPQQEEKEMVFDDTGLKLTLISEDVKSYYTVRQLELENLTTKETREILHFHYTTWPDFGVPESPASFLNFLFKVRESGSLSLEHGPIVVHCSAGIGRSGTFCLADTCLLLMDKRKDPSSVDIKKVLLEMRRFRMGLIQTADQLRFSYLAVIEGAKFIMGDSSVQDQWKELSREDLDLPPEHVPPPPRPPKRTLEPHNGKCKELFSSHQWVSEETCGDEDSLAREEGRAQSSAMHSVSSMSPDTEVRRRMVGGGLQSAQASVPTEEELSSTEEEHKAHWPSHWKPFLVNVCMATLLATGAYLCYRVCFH
How it was run: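 Test compound was coupled through its primary amine to NHS-activated magnetic beads (1 mM, 100 mM triethylamine, 8 h, 4°C), and free NHS groups were blocked with 0.8 M aminoethanol. Beads were incubated with 0–1 mg NDL2 tumour lysate protein and washed. Bound protein was eluted by heat in SDS sample buffer, run on 10% SDS-PAGE and identified by immunoblotting. Beads carrying a related amine compound served as negative control.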

retention of 50 kDa band (PTP1B) by compound beads [2]: not bound
Substance: 3β-spermine, 5α, cholenic acid methyl ester [MSI-1459]
inhibition of PTP1B [1]: does not inhibit PTP1B; also recorded: poor inhibitory potency
